Compound activity from PubChem BioAssay.
Yeast lifespan up: extends the lifespan of yeast; S. cerevisiae growth with nicotinamide, OD615; deaD strain in restrictive glucose medium; inhibition of the nicotinamide effect, % at 10 µM; hit rate 0.68% among 130,000;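 active = inhibition above a set limit, placed 3 SD over the median of all compounds, cut at about 26% in these data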;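 also: 0% = nicotinamide-treated wells and 100% = cells grown without nicotinamide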
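Buffer or medium: CSMM-D glucose medium, restrictive; test system: modified budding yeast, DeaD strain; compound: single dose 10 µM compound, 0.25% DMSO; schedule: culture preincubation 4 h, compound exposure 48 h, both 30 °C; detection: optical density (absorbance) at 615 nm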
MDM2 E3 inh: inhibitors of human Mdm2 E3 ubiquitin ligase; cell-based MDM2 ubiquitination luciferase reporter, 2 h; 0 = plate control, 100 = twice control, blank-subtracted; signal enhancement, % at 5 µM; hit rate 0.11% among 210,000; AID 1230;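 active = signal enhancement of 30% or more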;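 also: luminescence tracks abundance of the self-degrading MDM2-luciferase fusion protein; higher signal means inhibition of MDM2 E3 ligase activity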
Target sequence (Q00987 whole entry, looked up, the tested form may be a part): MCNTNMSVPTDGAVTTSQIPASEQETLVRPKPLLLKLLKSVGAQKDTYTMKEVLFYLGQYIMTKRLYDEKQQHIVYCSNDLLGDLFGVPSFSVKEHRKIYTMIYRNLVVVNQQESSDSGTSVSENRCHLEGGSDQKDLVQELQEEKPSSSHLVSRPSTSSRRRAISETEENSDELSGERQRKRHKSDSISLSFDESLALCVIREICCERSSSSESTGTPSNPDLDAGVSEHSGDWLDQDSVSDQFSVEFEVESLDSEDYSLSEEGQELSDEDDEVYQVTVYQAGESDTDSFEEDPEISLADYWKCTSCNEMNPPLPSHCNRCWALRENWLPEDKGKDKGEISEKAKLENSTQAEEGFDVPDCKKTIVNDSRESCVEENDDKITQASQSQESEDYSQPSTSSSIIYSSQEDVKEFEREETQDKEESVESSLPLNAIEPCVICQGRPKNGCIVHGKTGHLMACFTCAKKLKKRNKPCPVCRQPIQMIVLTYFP
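Test system: mammalian cells stably expressing self-ubiquitinating, self-degrading MDM2 E3–luciferase fusion; Amount: 2000 cells in each well; Medium: DMEM; Schedule: 4 h settle plus 2 h compound, 37 °C; Technique: SteadyLite luciferase luminescence after 15 min room-temperature reagent incubation; Benchmarks: plate control and blank wells.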
Measles CPE: protection of cells from measles virus. Measles virus-infected cells, CPE protection, absorbance. protection (pct of control), % at 4 µM. hit rate 1.5% among 140,000; in the data active = protection mostly above about 24%, no sharp cut-off; inactive = mostly below about 26%
RAM inhibit: yeast RAM network inhibition; inhibition, % at 50 µM; hit rate 1.8% among 190,000; S. cerevisiae dse1pr::URA3 reporter, 5-FOA growth OD615, 2 d; analog-sensitive cbk1-as2 kinase mutant strain;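 active = inhibition above a set limit, 3 SD over mean compound inhibition, cut at about 8.4% in these data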;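 also: 0% = DMSO-only wells with no growth and 100% = 10 µM 1-NA-PP1 full growth; inhibition rescues growth on 5-FOA so higher OD means more RAM inhibition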
Insulin prom inh: TRM-6 insulin promoter activity inhibition. TRM-6 cells, insulin promoter-eGFP reporter, imaging; reporter expression induced with tamoxifen. inhibition, % at 2 µM. hit rate 0.9% among 130,000;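 active = inhibition above the mean plus 3 SD, with well images judged a real hit on visual review, cut at about 60% in these data, passing the limit was not always enough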
BB579 growth dn: yeast BB579 growth reduction in restrictive medium; S. cerevisiae BB579 growth, OD615, 48 h; hit rate 0.51% among 140,000; inhibition, % at 10 µM;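 active = inhibition above a set limit, 3 SD over the mean compound inhibition, cut at about 44% in these data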
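System: Saccharomyces cerevisiae DeaD strain BB579, replicative lifespan model yeast | Buffer or medium: Restrictive glucose-based CSMM-D medium | Times: 4 h preincubation and 48 h exposure at 30 °C | Detection: OD615 turbidity measurement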
Starred values were filed as active, the others as inactive; nt = no result given. Most compounds without a hit are left out; they make up all but 4% or so of the library.

SMILES	Yeast lifespan up	MDM2 E3 inh	Measles CPE	RAM inhibit	Insulin prom inh	BB579 growth dn
Cc1cc2sc(C(=O)O)c(C)c2s1	nt	-0.2	6.6	0.7	-338.9	57.8*
Cc1cccc(NC(=O)c2c(O)c3cccc4c3n(c2=O)CCC4)n1	74.1*	-17.7	21.6	0.4	45.5	-72.5
CSC1=NC(C)(C)CC2(C)Nc3ccccc3N12 (stereo not given)	9.8	-4.3	18.2*	0.6	53.9	-51.6
Cc1cccc(OCCCOc2cccc3cccnc23)c1C	-28.0	0.8	2.8	0.1	nt	72.8*
Cc1ccc2oc(-c3cc(NC(=O)c4ncn[nH]4)ccc3O)nc2c1	nt	-16.1	nt	3.7	nt	nt
NC(=O)CSc1nc(-c2ccccc2Cl)ns1	-28.3	-11.5	6.2	0.9	nt	-46.0
CC(Cc1ccccc1)N/C=C1/CC(=O)NC1=O (stereo not given)	-5.0	1.8	16.8	0.0	30.0	-34.0
COc1ccc(-c2cc(C(F)(F)F)nc(SCC(=O)NCc3ccco3)n2)cc1OC	-13.2	-19.7	1.1	2.4	-280.0	-13.9
CCOC(=O)C(C)n1nc(/C=C/c2ccc(OC)cc2)ccc1=O (stereo not given)	nt	-6.0	nt	1.7	31.7	nt
Cc1ccc(SCc2ccc(C(=O)Nc3cc([N+](=O)[O-])ccc3C)cc2)cc1	-7.5	-18.8	19.0	10.5*	nt	-18.6
CCc1nc2cc([N+](=O)[O-])c([N+](=O)[O-])cc2[nH]1	5.1	13.6	4.7	2.9	75.0*	-0.5
CCn1c(CSc2nccn2C)nc2cc(C(=O)O)ccc21	-15.2	-17.8	50.9*	1.0	nt	-19.8
O=C(CSc1nc2ccccc2s1)Nc1ccc2c(c1)oc1ccccc12	-2.6	17.3	26.0*	4.3	48.1	-33.5
CCCCN(C(=O)Cc1cccs1)c1nnc(-c2cccnc2)s1	nt	1.2	1.7	1.6	6.2	-40.2
CSC1=NSC2=NC(=O)/C(=C\c3coc4ccccc4c3=O)C(=N)N12	20.6	1.8	7.2	1.0	nt	69.6*
COc1ccc(NS(=O)(=O)c2ccc(/C=C/C(=O)O)cc2)cc1S(=O)(=O)N1CCOCC1	nt	0.3	nt	nt	nt	nt
COc1cccc(C(=O)NC(C)c2ccc(Br)cc2)c1 (stereo not given)	5.8	-2.3	3.1	-0.1	16.7	-20.5
Cc1ccc(-n2nnc(-c3ccnc4ccccc34)n2)cc1	nt	nt	nt	3.2	nt	nt
COC(=O)[C@@]1(Cc2ccccc2)[C@@H]2C(=CC(=O)[C@H]2CC(=O)C(=O)N(C)C)CN1C(=O)c1ccccc1	1.0	nt	81.9*	0.5	-10.0	-35.3
Cc1nn(-c2ccccc2)c(N)c1Sc1ccccc1[N+](=O)[O-]	9.8	-10.8	46.0*	0.0	nt	-9.4
CN1CCc2cc3c(c4c2[C@H]1[C@H](O)c1ccccc1-4)OCO3	-5.1	nt	0.7	-0.1	14.3	62.1*
CCN(CC)Cc1cc(C(=O)O)c(C)o1	nt	31.6*	nt	1.6	12.5	nt
O=C(CN1CCN(c2ccccc2O)CC1)Nc1ccc2c(c1)CCC2	-5.1	-7.2	0.6	-0.4	nt	-27.9
O=C(CSc1nc2ccccc2s1)c1cc2ccccc2o1	-5.2	-6.2	6.4	9.4*	-85.7	-23.3
CCCc1[nH]nc2c1C(c1ccc(OC(=O)N3CCOCC3)c(OC)c1)C(C#N)=C(N)O2 (stereo not given)	-3.1	-8.2	8.2	1.9	-100.0	-21.9
SMILES	Yeast lifespan up	MDM2 E3 inh	Measles CPE	RAM inhibit	Insulin prom inh	BB579 growth dn
CCCn1c(SCC(=O)Nc2ccc(S(=O)(=O)N(C)C)cc2)n[nH]c1=O	nt	-1.3	nt	-1.4	16.7	nt
O=C(/C=C/c1cc([N+](=O)[O-])ccc1OC(F)F)Nc1ccc(OC(F)F)cc1	nt	-17.0	nt	1.6	29.4	nt
COc1ccc(CCNC(=O)CSc2cn(Cc3ccccc3)c3ccccc23)cc1OC	9.8	nt	3.6	10.1*	0.0	-35.2
Cc1[nH]c2ccccc2c1/C=N/Nc1ccccc1[N+](=O)[O-]	nt	-7.9	nt	8.8*	nt	nt
CC(=O)Nc1ccc(S(=O)(=O)Nc2nc3ccccc3nc2N2CCCC2)cc1	-18.4	-11.6	3.2	0.0	5.4	-30.5
CCCCn1[nH]c(-c2ccccc2)cc1=O	31.6*	7.4	6.4	0.1	46.7	-22.5
N/C(=N\OC(=O)c1ccc(Cl)cc1Cl)c1ccccc1	-13.2	-27.3	9.7	3.5	-6.7	95.6*
O=C(Nc1ccccc1)n1cc(-c2ccccn2)c(N2CCOCC2)n1	nt	-0.3	nt	-0.6	-53.9	nt
COc1ccc(/C=C2/SC(=O)N(CCNC(=O)C3CCCN3C(=O)c3cccs3)C2=O)cc1 (stereo not given)	-1.7	2.5	42.0*	8.3	-29.7	-8.6
O=c1c2ccccc2nc(-c2ccco2)n1CCCn1ccnc1	-2.3	-15.7	12.2	1.2	-72.7	-11.2
CC(=O)Oc1cccc(/C=c2\sc3nc(-c4ccco4)nn3c2=O)c1	15.6	6.2	9.0	4.2	29.6	-62.4
CCOC(=O)c1cnn2cc(-c3[nH]ncc3[N+](=O)[O-])cnc12	1.5	6.6	33.4*	2.2	0.0	-20.5
Cc1ccc(CNC(=O)/C(C#N)=C/c2ccc(C)s2)cc1	-20.7	-12.2	20.3*	3.2	46.7	-5.0
CCNC(=O)C12CCC(C)(C(=O)O1)C2(C)C (stereo not given)	nt	-8.4	nt	1.3	13.3	nt
O=C(CCc1nc2ccccc2[nH]1)NCc1ccc2c(c1)OCO2	5.9	nt	4.1	-0.5	-40.0	-5.5
Cc1ccc(NC(=O)CSCC#N)cc1	-7.5	-19.8	7.3	1.4	-82.8	-17.5
CC(C)NS(=O)(=O)c1ccc(OCC(=O)Nc2ccccc2F)cc1	-0.5	-0.2	31.9	2.0	43.8	-31.9
O=CC1=C(N2CCOCC2)/C(=C/c2ccc(Cl)cc2)CC1	nt	-10.7	nt	-0.1	nt	nt
CCOC(=O)C(C#N)c1ccccn1 (stereo not given)	-13.6	-15.2	19.0	-1.2	-36.1	-27.4
N/C(=N\OC(=O)COc1ccc2ccccc2c1Br)c1ccccn1	nt	nt	nt	9.1*	nt	nt
CC(=O)c1c(C)[nH]c(C(=O)OC2CCCCC2=O)c1C (stereo not given)	142.1*	-13.5	28.9	2.0	21.2	-17.2
N#C/C(=C\c1ccc(OC(=O)c2ccc(Cl)s2)cc1)c1nc2ccccc2[nH]1	-0.4	2.2	1.4	1.0	27.3	-56.0
CCOC(=O)N1CCN(C(=O)CSCc2nc(-c3ccccc3C)oc2C)CC1	-9.5	-7.7	31.2	1.4	nt	-23.3
CCOc1ccc2[nH]c3c(N4CCN(c5ccccn5)CC4)ncnc3c2c1	-7.8	nt	6.2	2.2	87.5*	-49.0
CC(NC(=O)C(c1ccccc1)c1ccccc1)C(=O)N1CCCCC1 (stereo not given)	nt	-11.6	nt	-0.6	-77.8	nt
CCc1ccc(/C=C2/Sc3ccccc3N(CC(=O)NCCCOC)C2=O)cc1	nt	-16.3	nt	9.8*	nt	nt
O=C1CCC(C(=O)OCc2cc(=O)oc3ccc4ccccc4c23)=NN1	nt	-7.0	nt	nt	nt	nt
CCNc1nc(NC(C)C)nc(ON=C(C)C)n1	2.7	-18.2	8.6	1.0	11.1	8.2
